Results published in ChEMBL document CHEMBL1123873, “N-(heterocyclic alkyl)pyrido[2,1-b]quinazoline-8-carboxamides as orally active antiallergy agents” (J Med Chem, 1987).

Experiments:
[1] = organism: Cavia porcellus; assay: Evaluated for inhibition of slow reacting substance of anaphylaxis (SRS-A) induced contractions in guinea pig ileum strips; type: functional
How it was run: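 Guinea pig ileum strips were contracted with SRS-A at 5.0 units/mL, the level giving 50% of maximal contraction. Each compound was tested in duplicate at three concentrations giving 10–90% inhibition. IC50 was obtained by linear regression.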

[2] = biological target: T1, Thromboxane-A synthase (Homo sapiens, UniProt P24557); assay: Inhibition of human platelet thromboxane synthase (TXA2) was determined in human platelets
T1 sequence (P24557 whole entry): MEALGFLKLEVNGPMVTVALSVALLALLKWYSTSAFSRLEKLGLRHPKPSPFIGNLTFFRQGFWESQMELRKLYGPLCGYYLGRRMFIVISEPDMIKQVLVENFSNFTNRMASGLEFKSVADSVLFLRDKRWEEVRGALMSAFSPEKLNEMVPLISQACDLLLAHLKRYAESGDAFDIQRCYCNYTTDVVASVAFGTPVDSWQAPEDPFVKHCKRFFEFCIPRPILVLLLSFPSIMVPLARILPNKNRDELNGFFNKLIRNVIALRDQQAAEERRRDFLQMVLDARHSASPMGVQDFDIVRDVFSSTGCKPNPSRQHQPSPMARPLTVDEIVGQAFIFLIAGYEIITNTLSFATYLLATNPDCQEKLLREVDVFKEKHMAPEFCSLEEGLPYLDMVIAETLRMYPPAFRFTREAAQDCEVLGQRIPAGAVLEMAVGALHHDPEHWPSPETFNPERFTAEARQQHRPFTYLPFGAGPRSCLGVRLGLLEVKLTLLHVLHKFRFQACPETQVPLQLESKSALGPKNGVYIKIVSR
How it was run: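 The enzyme source was microsomal fractions of human platelets. Conversion of [14C]PGH2 to [14C]TXB2 ran 2 min at 22 °C and was then stopped. Products were ether-extracted, separated by TLC and counted. Compounds were tested in triplicate at three log-spaced concentrations, and IC50 was obtained by linear regression.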

[3] = system: Cavia porcellus; assay: In vivo inhibition of LTE4 (leukotriene)-induced bronchoconstrictions in guinea pig and percent inhibition was reported at 10 mg/Kg administered intravenously; type: functional; conditions: iv
How it was run: (§1)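 Guinea pigs pretreated with propranolol were challenged with LTE4. The drug was given either 10 mg/kg iv 30 s before challenge or 100 mg/kg orally 2 h before. Bronchoconstriction was scored as percent inhibition versus control animals. Oral ID50 was calculated from varying oral doses.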

[4] = system: Cavia porcellus; assay: In vivo inhibition of LTE4 (leukotriene)-induced bronchoconstrictions in guinea pig and percent inhibition was reported at 100 mg/Kg administered perorally; type: functional; conditions: po; how it was run: as §1
[5] = system: Rattus norvegicus; assay: In vivo inhibition of LTE4 (leukotriene)-induced skin wheal formation in rat
[6] = system: Rattus norvegicus; assay: In vivo inhibition of LTE4 (leukotriene)-induced skin wheal formation in rat and percent inhibition was reported at 100 mg/Kg administered perorally; conditions: po
[7] = system: Rattus norvegicus; assay: In vivo inhibition of LTE4 (leukotriene)-induced skin wheal formation in rat and percent inhibition was reported at 10 mg/Kg administered intravenously; conditions: iv
[8] = system: Cavia porcellus; assay: (§2) In vivo inhibition of LTE4 (leukotriene)-induced administration; type: functional
[9] = system: Cavia porcellus; assay: as §2; type: functional; remark: listed apart in the source
[10] = organism: Cavia porcellus; assay: Ability to inhibit bronchoconstriction induced in actively sensitized guinea pig by antigen-induced de novo biosynthesis of SRS-A; type: functional
[11] = system: Cavia porcellus; assay: In vivo inhibition of LTE4 (leukotriene)-induced bronchoconstrictions in guinea pig and ID50 was reported perorally; type: functional; how it was run: as §1
[12] = system: Rattus norvegicus; assay: Compound was evaluated in vivo by rat passive cutaneous anaphylaxis test (PCA) after oral administration; type: functional
[13] = organism: Cavia porcellus; assay: Ability to inhibit bronchoconstriction in guinea pig induced by histamine
[14] = system: Rattus norvegicus; assay: In vivo inhibition of LTE4 (leukotriene)-induced skin wheal formation in rat; remark: listed apart in the source
[15] = organism: Cavia porcellus; assay: Ability to inhibit bronchoconstriction in guinea pig induced by platelet activating factor
[16] = system: Rattus norvegicus; assay: Compound was evaluated in vivo by rat passive cutaneous anaphylaxis test (PCA)after oral administration; conditions: read-out: ID50 (the source's name)
[17] = system: Cavia porcellus; assay: In vivo inhibition of LTE4 (leukotriene)-induced bronchoconstrictions in guinea pig after oral administration; type: functional; how it was run: as §1
[18] = system: Rattus norvegicus; assay: In vivo inhibition of LTE4 (leukotriene)-induced skin wheal formation in rat determined after (iv) administration of a dose of 10 mg/kg
[19] = system: Rattus norvegicus; assay: In vivo inhibition of LTE4 (leukotriene)-induced skin wheal formation in rat determined after (po) administration of a dose of 100 mg/Kg

| Compound | IC50 [1] | IC50 [2] | further results |
| --- | --- | --- | --- |
| CC(CCCc1cccnc1)NC(=O)c1ccc2nc3ccc(C(C)C)cc3c(=O)n2c1 (centres undefined) | 8000 nM | 1000 nM |  |
| Cc1nccn1CCCCNC(=O)c1ccc2nc3ccc(C(C)C)cc3c(=O)n2c1 | 9000 nM | 5000 nM |  |
| CC(C)c1ccc2nc3ccc(C(=O)NCCSCc4cccnc4)cn3c(=O)c2c1 | 5000 nM | 600 nM |  |
| CC(C)c1ccc2nc3ccc(C(=O)NCCCCOc4cccnc4)cn3c(=O)c2c1.Cl.Cl | 800 nM | 50 nM | inhibition in vivo at 10 mg/kg [3]: 94%; inhibition in vivo at 100 mg/kg [4]: 60%; IC50 [5]: 100 mg/kg; inhibition in vivo at 100 mg/kg [6]: 56%; inhibition in vivo at 10 mg/kg [7]: 64% |
| CC(C)c1ccc2nc3ccc(C(=O)N(C)CCCCc4cccnc4)cn3c(=O)c2c1 | 1000 nM | 600 nM |  |
| CC(C)c1ccc2nc3ccc(C(=O)NCCCc4cccnc4)cn3c(=O)c2c1 | 5000 nM | 100 nM |  |
| CC(C)c1ccc2nc3ccc(C(=O)NCCCCCCc4cccnc4)cn3c(=O)c2c1 | 1000 nM |  | inhibition in vivo at 10 mg/kg [3]: 71%; inhibition in vivo at 100 mg/kg [4]: 28%; inhibition in vivo at 100 mg/kg [6]: 62%; inhibition in vivo at 10 mg/kg [7]: 70% |
| Cc1cc2nc3ccc(C(=O)NCCCCc4cccnc4)cn3c(=O)c2cc1C | 7000 nM | 100 nM |  |
| CC(C)c1ccc2nc3ccc(C(=O)NCCCCCc4cccnc4)cn3c(=O)c2c1.Cl.Cl | 1000 nM | 100 nM | Inhibition [8]: 84%; Inhibition [9]: 21%; inhibition in vivo at 100 mg/kg [6]: 65%; inhibition in vivo at 10 mg/kg [7]: 61% |
| CC(C)c1ccc2nc3ccc(C(=O)NCCc4cccnc4)cn3c(=O)c2c1 | 10000 nM | 4000 nM |  |
| CC(C)c1ccc2nc3ccc(C(=O)NCCCCn4ccnc4)cn3c(=O)c2c1.Cl.Cl | 1000 nM | 200 nM | ID50 mg/kg [10]: 50; ID50 mg/kg [11]: 47; inhibition in vivo at 10 mg/kg [3]: 87%; inhibition in vivo at 100 mg/kg [4]: 87%; ID50 mg/kg [12]: 20; ID50 mg/kg [13]: 39; IC50 [14]: 46 mg/kg; ID50 mg/kg [15]: 13; inhibition in vivo at 100 mg/kg [6]: 63%; inhibition in vivo at 10 mg/kg [7]: 26% |
| CC(C)c1ccc2nc3ccc(C(=O)NCCCCc4ccncc4)cn3c(=O)c2c1.Cl.Cl | 1000 nM | 100 nM | ID50 mg/kg [11]: 57; inhibition in vivo at 10 mg/kg [3]: 89%; inhibition in vivo at 100 mg/kg [4]: 73%; IC50 [5]: 90 mg/kg; inhibition in vivo at 100 mg/kg [6]: 63%; inhibition in vivo at 10 mg/kg [7]: 54% |
| CC(C)c1ccc2nc3ccc(C(=O)O)cn3c(=O)c2c1 |  |  | ED50 [16]: 0.45 mg/kg |
| COc1ccc2nc3ccc(C(=O)NCCCCc4cccnc4)cn3c(=O)c2c1 | 10000 nM | 200 nM |  |
| CC(C)c1ccc2nc3ccc(C(=O)NCCCCc4cncnc4)cn3c(=O)c2c1 | 5000 nM | 200 nM |  |
| Cc1ccc2nc3ccc(C(=O)NCCCCc4cccnc4)cn3c(=O)c2c1 | 5000 nM | 100 nM |  |
| CC(C)c1ccc2nc3ccc(C(=O)NC(C)(C)CCCc4cccnc4)cn3c(=O)c2c1 | 5000 nM | 500 nM |  |
| CC(CCc1cccnc1)NC(=O)c1ccc2nc3ccc(C(C)C)cc3c(=O)n2c1 (centres undefined) | 5000 nM | 300 nM |  |
| COc1ccc2c(=O)n3cc(C(=O)NCCCCc4cccnc4)ccc3nc2c1 | > 10000 nM | 20 nM |  |
| CC(C)c1ccc2nc3ccc(C(=O)NCCCCc4ccccn4)cn3c(=O)c2c1 | 1000 nM | > 10000 nM |  |
| O=C(NCCCCc1cccnc1)c1ccc2nc3ccc(O)cc3c(=O)n2c1 | 3000 nM | 50 nM |  |
| O=C(NCCCCc1cccnc1)c1ccc2nc3cc(Cl)ccc3c(=O)n2c1 | 8000 nM | 20 nM |  |
| CC(C)Oc1ccc2nc3ccc(C(=O)NCCCCc4cccnc4)cn3c(=O)c2c1 | 10000 nM | 60 nM |  |
| CC(C)c1ccc2nc3ccc(C(=O)NCCCCc4cccnc4)cn3c(=O)c2c1 | 1000 nM | 200 nM | ID50 mg/kg [17]: 60; Inhibition [8]: 94%; Inhibition [9]: 76%; IC50 [5]: 70 mg/kg; inhibition in vivo at 10 mg/kg [18]: 60%; inhibition in vivo at 100 mg/kg [19]: 61% |
| O=C(NCCCCc1cccnc1)c1ccc2nc3ccc(Br)cc3c(=O)n2c1 | > 10000 nM | 100 nM |  |
| O=C(NCCCCc1cccnc1)c1ccc2nc3cc4c(cc3c(=O)n2c1)CCCC4 | 9000 nM | 300 nM |  |
| O=C(NCCCCc1cccnc1)c1ccc2nc3ccccc3c(=O)n2c1 | 5000 nM | 20 nM |  |
| CC(C)c1ccc2nc3ccc(C(=O)NCCCCCCCc4cccnc4)cn3c(=O)c2c1 | > 10000 nM | 200 nM |  |
| O=C(O)c1ccc(OCCn2ccnc2)cc1 [DAZOXIBEN] | > 10000 nM |  | inhibition in vivo at 10 mg/kg [3]: 88%; inhibition in vivo at 100 mg/kg [4]: 81%; inhibition in vivo at 100 mg/kg [6]: 11%; inhibition in vivo at 10 mg/kg [7]: 9% |
| CCCc1c(OCC(O)COc2ccc3c(=O)cc(C(=O)O)oc3c2CCC)ccc(C(C)=O)c1O (centres undefined) [FPL-55712] |  | 10000 nM | inhibition in vivo at 10 mg/kg [3]: 98%; inhibition in vivo at 100 mg/kg [4]: 23%; inhibition in vivo at 100 mg/kg [6]: 2%; inhibition in vivo at 10 mg/kg [7]: 88% |
